Experimental data collected from several papers.
Protocols differ between the studies behind these lines.
Target: Misshapen-like kinase 1 (MINK1, Homo sapiens, UniProt Q8N4C8)

SMILES | observed | action | technique | concentration | quantity | result
Cn1cc(-c2cccc(N3CCc4c(sc5c4CC(C)(C)C5)C3=O)c2CO)cc(Nc2ccncn2)c1=O | enzyme activity | inhibitor | – | 1 µM | inhibition | 11%
Cc1nn(C)cc1-c1nc2c(N3CCN(Cc4ccc(Cl)cc4)CC3)c(Cl)cnc2[nH]1 | binding | – | competition with immobilised ligand | 1 µM | remaining binding | 84%
Nc1ncc(-c2nc(N3CCOCC3)nc(N3CCOCC3)n2)c(C(F)F)n1 | binding | – | competition with immobilised ligand | 10 µM | remaining binding | 66%
Cn1cncc1[C@@](O)(COc1ccc(C#N)cc1-c1ccc(OC(F)(F)F)cc1)c1ccc(C#N)cc1 | cell-free assay | – | competition with immobilised ligand | 1 µM | remaining binding | 100%
O=c1[nH]c2ccccc2n1C1CCN(Cc2ccc(-c3[nH]c4cc5ncnc5cc4nc3-c3ccccc3)cc2)CC1 | cell-free assay | – | – | 0.5 µM | remaining signal | 103%
Cn1cc(-c2cc(F)cc(N3CCn4c(cc5c4CCCC5)C3=O)c2CO)cc(Nc2ccc(N3CCN(C4COC4)CC3)cn2)c1=O | enzyme activity | inhibitor | – | 0.1 µM | inhibition | 12%
C#Cc1n[nH]c2c(-c3cn([C@@H](C)c4ccccn4)c(=O)[nH]c3=O)cc(F)cc12 | enzyme activity | inhibitor | – | 0.1 µM | inhibition | 5.6%
N#CC1(c2ccccn2)CCN(Cc2cc(C(=O)O)c(=O)n3ccccc23)CC1 | cell-free assay | – | competition with immobilised ligand | 1 µM | remaining binding | 92%
C#Cc1n[nH]c2c(-c3cn([C@@H](C)c4ccccc4)c(=O)[nH]c3=O)cc(F)cc12 | enzyme activity | inhibitor | – | 0.1 µM | inhibition | 2%
CC(C)(C)c1cc(C=C(C#N)C#N)cc(Br)c1O | enzyme activity | inhibitor | – | 0.5 µM | remaining activity | 111%
